From the RNAGym collection of RNA variant scans (doi:10.1126/science.aae0568)
Variants at the floor of the assay were thinned out.

B1: tRNA (parent)
chain: GUUCCGUUGGCGUAAUGGUAACGCGUCUCCCUCCUAAGGAGAAGACUGCGGGUUCGAGUCCCGUACGGAACG

Variants of: B1
Test: yeast fitness relative to wild type (ratio to wild type); higher = fitter; tRNA-Arg(CCU), competitive growth, 37 C, YPD
Method in brief: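 Changes in genotype frequencies gave Darwinian fitness relative to wild type. Frequencies were read by 100-nucleotide paired-end sequencing of gene amplicons before and after pooled Saccharomyces cerevisiae strains, carrying tRNA-Arg(CCU) gene variants at the native locus, were competed in YPD at 37°C for 24 hours in six replicates. A genotype was kept only with ≥ 100 starting reads, and estimates < 0.5 were set to 0.5.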

Variant | yeast fitness
U16A G51A | 0.752
U16C C27G C29U U54C | 0.568
U16C C22U A65U | ≤ 0.5
U16A G38C C61U U64C | ≤ 0.5
U16A C24G C46U G50C C55U A57U C62G A70U | ≤ 0.5
U16C C22G U64C | 0.625
U16A G25C G48A U59A | ≤ 0.5
U16A G50C C55U U59G C66U G67A | ≤ 0.5
U16A C60U | 0.805
U16A C60A C62U | 0.609
U16A C33A C34A C62A | ≤ 0.5
U16C A43C A45U C49G | 0.722
U16C A20U C24U C49A | ≤ 0.5
U16A G41A A69C | 0.631
U16A G17A A20G C22G C61U G68C | 0.559
U16C A42C A65U | 0.585
U16C A40U A57C A70U | 0.585
U16A C34A U64C | 0.513
U16C C22U A70U | 0.572
U16C C24U C29A C31G C34G | ≤ 0.5
U16A C27G | 0.548

Variant | yeast fitness
U16C A40C A57G C61U | ≤ 0.5
U16C A36G G68A | 0.556
U16C C27U C29A A40G A43C G50U | ≤ 0.5
U16A C30G A37C | ≤ 0.5
U16A C27G A65C | 0.585
U16A G58A G67U | ≤ 0.5
U16C A20U U32C | 0.615
U16A C29G C31G C62U A69C | ≤ 0.5
U16A C49U G52A C60A | ≤ 0.5
U16A C31A G67U | ≤ 0.5
U16A C60A G67C | ≤ 0.5
U16A G44C | 0.751
U16A G44A | 0.999
U16A C31A G51A | 0.552
U16A G17A C34U C66U A70U | ≤ 0.5
U16A C29G C30U A40U | ≤ 0.5
U16A C49U | 0.946
U16C A21G G63C | ≤ 0.5
U16A C46G | 0.951
U16A U32A A40C C62U | ≤ 0.5
U16A G39A G48A G63A A65C | ≤ 0.5

Variant | yeast fitness
U16C A65G A70C | 0.786
U16C C24U | 0.882
U16C C24A | 0.668
U16C A43G U59C | 0.609
U16C C22U A40G A43U C46G C49G C62U | 0.55
U16A G23A C33A | 0.644
U16A G38A C62A A69U | ≤ 0.5
U16A C34U | 0.663
U16A G48A C62G A69U | 0.629
U16C A21C G41C A43C | ≤ 0.5
U16C A45G | 0.919
U16A G52A A57C C66U | ≤ 0.5
U16A C27G A36U | ≤ 0.5
U16A C49U A69U | 0.647
U16C A70U | 0.902
U16A G18C G48C | 0.646
U16C A37U | 0.683
U16C A37C | 0.678
U16C C24U C30U | ≤ 0.5
U16A C24U C34A A65G G67A | ≤ 0.5
U16C C24U C30U C62A | ≤ 0.5

Variant | yeast fitness
U16A G17A C66G A70U | 0.634
U16A C30A A42C | 0.558
U16A G23C U26A C29U A42U G48A G67A | ≤ 0.5
U16A C46U G51C | 0.769
U16A U32C A37U C49A C60U G68C | ≤ 0.5
U16A C24U C34A A65G | 0.716
U16A C60G C61G G68C | ≤ 0.5
U16A C62U A69G | 0.922
U16A C30G C34G A42U G52A A57C A65G | ≤ 0.5
U16A C30G C34G A42U C66U | ≤ 0.5
U16C C22G C66U | 0.721
U16A C27G A42U U53C | ≤ 0.5
U16A C62A | 0.786
U16C A57U | 0.686
U16A C24U | 1.06
U16C A43G | 1.13
U16A G67A | 0.926
U16A G67U | 0.85
U16A C60G G67A | ≤ 0.5
U16C C22G C27G U53C C61A G68A | ≤ 0.5
